SMILES strings stand for the structures. ≈ marks a conversion by molar mass, not a printed value.

In assay [1] the test system is Mycobacterium tuberculosis. Put plainly: Antimycobacterial activity against Mycobacterium tuberculosis H37Rv by agar dilution method. It is filed as functional. The method, boiled down:
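MIC was determined by agar dilution, in duplicate.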

In assay [2] the test system is Mycolicibacterium smegmatis. As to the kind of experiment: Antimicrobial activity against Mycobacterium smegmatis by agar dilution method. It is filed as functional. A digest of the protocol:
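Agar dilution against M. smegmatis ATCC 14468; MIC determined in duplicate.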

In a further assay the test system is Vero. As to the kind of experiment: Cytotoxicity against Vero cells after 72 hrs by MTT assay. It is filed as cell-based. The note with it: Chlorocebus sabaeus. The method, boiled down: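 Vero cells were exposed to serially diluted compound up to 62.5 µg/mL for 72 h. Viability was read by cellular conversion of MTT to formazan (CellTiter 96 non-radioactive proliferation assay), and IC50 was derived.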

For `CC1(C)COCN1c1nc2c(cc1[N+](=O)[O-])c(=O)c(C(=O)O)cn2C1CC1`, the MIC stood at 0.51 µM (≈ 0.191 µg/mL) in assay [1] and 4.17 µM (≈ 1.56 µg/mL) in assay [2]. In the assay with Vero, this molecule came in with an IC50 of 167 µM.

Regarding `O=C(O)c1cn(-c2ccc(F)cc2)c2nc(N3CCN(C(=O)C4COc5ccccc5O4)CC3)c([N+](=O)[O-])cc2c1=O` (centres undefined), the MIC in assay [1] came to 10.9 µM (≈ 6.25 µg/mL); in assay [2], 21.7 µM (≈ 12.5 µg/mL). For the same molecule, in the assay on Vero, the IC50 was above 54.3 µM.

For the molecule `O=C(O)c1cn(C2CC2)c2nc(N3CCN(C(c4ccccc4)c4ccc(Cl)cc4)CC3)c([N+](=O)[O-])cc2c1=O` (centres undefined), the MIC in assay [1] amounted to 5.59 µM (≈ 3.13 µg/mL); in assay [2] it was 22.3 µM (≈ 12.5 µg/mL). This molecule also displayed an IC50 in the assay on Vero of 112 µM.

On to `O=C(O)c1cn(-c2ccc(F)cc2)c2nc(N3CCC(O)(c4ccc(Cl)cc4)CC3)c([N+](=O)[O-])cc2c1=O`, for which the MIC in assay [1] came to 2.89 µM (≈ 1.56 µg/mL); in assay [2], 11.6 µM (≈ 6.25 µg/mL). Also, in the assay with Vero, the IC50 came to 59.6 µM.

For `CC(C)(C)n1cc(C(=O)O)c(=O)c2cc([N+](=O)[O-])c(N3CCC(N4CCCCC4)CC3)nc21`, the MIC in assay [1] worked out at 1.7 µM (≈ 0.778 µg/mL); in assay [2] it was 6.84 µM (≈ 3.13 µg/mL). The molecule also gave an IC50 with Vero above 137 µM.

As to `O=C(O)c1cn(C2CC2)c2nc(N3CCC(n4c(=O)[nH]c5cc(Cl)ccc54)CC3)c([N+](=O)[O-])cc2c1=O`, the MIC in assay [1] amounted to 2.97 µM (≈ 1.56 µg/mL); in assay [2], 23.8 µM (≈ 12.5 µg/mL). Further, it took 55.5 µM to reach half-maximal inhibition in the assay on Vero (IC50).

As to `CC(C)(C)n1cc(C(=O)O)c(=O)c2cc([N+](=O)[O-])c(N3CCC(n4c(=O)[nH]c5cc(Cl)ccc54)CC3)nc21`, the results for the MIC in assay [1] and in assay [2] were 2.88 µM (≈ 1.56 µg/mL) and 11.5 µM (≈ 6.24 µg/mL), respectively. The molecule also came in with an IC50 with Vero of 57.7 µM.

For the molecule `O=C(O)c1cn(C2CC2)c2nc(N3CCC(O)(c4ccc(Cl)cc4)CC3)c([N+](=O)[O-])cc2c1=O`, the figures for the MIC in assay [1] and in assay [2] were 6.46 µM (≈ 3.13 µg/mL) and 25.8 µM (≈ 12.5 µg/mL), respectively. In the assay on Vero, the IC50 was 64.4 µM.

Regarding `CCN(CC)C(=O)C1CCCN(c2nc3c(cc2[N+](=O)[O-])c(=O)c(C(=O)O)cn3C2CC2)C1` (centres undefined), the MIC in assay [1] stood at 3.41 µM (≈ 1.56 µg/mL); in assay [2], 109 µM (≈ 50 µg/mL). For the same molecule, in the assay with Vero, the IC50 is above 137 µM.

Regarding `CCN(CC)C(=O)C1CCCN(c2nc3c(cc2[N+](=O)[O-])c(=O)c(C(=O)O)cn3-c2ccc(F)cc2)C1` (centres undefined), the figures for the MIC in assay [1] and in assay [2] were 3.05 µM (≈ 1.56 µg/mL) and 12.2 µM (≈ 6.25 µg/mL), respectively. Further, in the assay with Vero, the half-maximal inhibitory concentration (IC50) was above 122 µM.

Turning to `CCN(CC)C(=O)C1CCCN(c2nc3c(cc2[N+](=O)[O-])c(=O)c(C(=O)O)cn3C(C)(C)C)C1` (centres undefined), the MIC turned out to be 3.29 µM (≈ 1.56 µg/mL) in assay [1] and 106 µM (≈ 50 µg/mL) in assay [2]. In the assay on Vero, the IC50 is above 132 µM.

Take `O=C(O)c1cn(-c2ccc(F)cc2)c2nc(N3CCN(Cc4ccc5c(c4)OCO5)CC3)c([N+](=O)[O-])cc2c1=O`: the MIC in assay [1] is 11.4 µM (≈ 6.25 µg/mL); in assay [2] it was 45.7 µM (≈ 25 µg/mL). The molecule further returned an IC50 in the assay with Vero of 57.1 µM.

On to `CC(C)(C)n1cc(C(=O)O)c(=O)c2cc([N+](=O)[O-])c(N3CCN(Cc4ccc5c(c4)OCO5)CC3)nc21`, for which the MIC in assay [1] turned out to be 1.53 µM (≈ 0.78 µg/mL); in assay [2] it was 6.14 µM (≈ 3.13 µg/mL). Besides, the IC50 with Vero was above 123 µM.

Consider `O=C(O)c1cn(-c2ccc(F)cc2)c2nc(N3CCC4(CC3)OCCO4)c([N+](=O)[O-])cc2c1=O`, for which the MIC stood at 6.65 µM (≈ 3.13 µg/mL) in assay [1] and 26.6 µM (≈ 12.5 µg/mL) in assay [2]. In the assay with Vero, this molecule yielded a 50% inhibitory concentration (IC50) of 133 µM.

Regarding `CN1CCN(c2nc3c(cc2[N+](=O)[O-])c(=O)c(C(=O)O)cn3C2CC2)CC1c1ccccc1` (centres undefined), the MIC in assay [1] was 6.96 µM (≈ 3.13 µg/mL); in assay [2] it was 27.8 µM (≈ 12.5 µg/mL). Moreover, in the assay on Vero, the IC50 was 139 µM.

Regarding `CC(C)(C)NC(=O)C1c2ccccc2CCN1c1nc2c(cc1[N+](=O)[O-])c(=O)c(C(=O)O)cn2C1CC1` (centres undefined), the MIC in assay [1] is 3.09 µM (≈ 1.56 µg/mL); in assay [2], 24.7 µM (≈ 12.5 µg/mL). In the assay on Vero, this molecule came in with an IC50 of 124 µM.

For `O=C(O)c1cn(C2CC2)c2nc(N3CCSCC3)c([N+](=O)[O-])cc2c1=O`, the minimum inhibitory concentration (MIC) in assay [1] stood at 8.32 µM (≈ 3.13 µg/mL); in assay [2], 33.2 µM (≈ 12.5 µg/mL). The molecule also had an IC50 in the assay on Vero of 166 µM.

As to `CN1CCN(c2nc3c(cc2[N+](=O)[O-])c(=O)c(C(=O)O)cn3C(C)(C)C)CC1c1ccccc1` (centres undefined), the MIC in assay [1] is 0.84 µM (≈ 0.391 µg/mL); in assay [2] it was 13.4 µM (≈ 6.25 µg/mL). In addition, in the assay with Vero, the IC50 was above 134 µM.

On to `O=C(O)c1cn(C2CC2)c2nc(N3CCN(C(=O)C4COc5ccccc5O4)CC3)c([N+](=O)[O-])cc2c1=O` (centres undefined), for which the MIC in assay [1] stood at 12 µM (≈ 6.25 µg/mL); in assay [2] it was 6 µM (≈ 3.13 µg/mL). The molecule further had an IC50 in the assay with Vero of 59.9 µM.

Regarding `COc1ccc(CC2C3=C(CCCC3)CCN2c2nc3c(cc2[N+](=O)[O-])c(=O)c(C(=O)O)cn3-c2ccc(F)cc2)cc1` (centres undefined), the MIC worked out at 10.7 µM (≈ 6.25 µg/mL) in assay [1] and 85.5 µM (≈ 50 µg/mL) in assay [2]. The same molecule yielded an IC50 in the assay with Vero below 53.5 µM.

For `CC1CN(c2nc3c(cc2[N+](=O)[O-])c(=O)c(C(=O)O)cn3C2CC2)CC(C)O1` (centres undefined), the MIC in assay [1] stood at 4.02 µM (≈ 1.56 µg/mL); in assay [2] it was 32.2 µM (≈ 12.5 µg/mL). Also, the IC50 with Vero was above 161 µM.

For `CC1CN(c2nc3c(cc2[N+](=O)[O-])c(=O)c(C(=O)O)cn3C(C)(C)C)CC(C)O1` (centres undefined), the figures for the MIC in assay [1] and in assay [2] were 7.74 µM (≈ 3.13 µg/mL) and 15.4 µM (≈ 6.25 µg/mL), respectively. The molecule further came in with a 50% inhibitory concentration (IC50) in the assay on Vero of 159 µM.

As to `O=C(O)c1cn(-c2ccc(F)cc2)c2nc(N3CCC(N4CCCCC4)CC3)c([N+](=O)[O-])cc2c1=O`, the MIC in assay [1] was determined as 3.15 µM (≈ 1.56 µg/mL); in assay [2], 25.2 µM (≈ 12.5 µg/mL). This molecule returned an IC50 with Vero above 126 µM.

For `CC(C)(C)n1cc(C(=O)O)c(=O)c2cc([N+](=O)[O-])c(N3CCN(C(=O)C4COc5ccccc5O4)CC3)nc21` (centres undefined), the results for the MIC in assay [1] and in assay [2] were 1.45 µM (≈ 0.779 µg/mL) and 5.82 µM (≈ 3.13 µg/mL), respectively. Also, the IC50 in the assay on Vero came out at 116 µM.

In the case of `CC(C)(C)NC(=O)C1c2ccccc2CCN1c1nc2c(cc1[N+](=O)[O-])c(=O)c(C(=O)O)cn2C(C)(C)C` (centres undefined), the MIC in assay [1] turned out to be 2.99 µM (≈ 1.56 µg/mL); in assay [2], 6 µM (≈ 3.13 µg/mL). In the assay with Vero, this molecule yielded an IC50 of 120 µM.

For `O=C(O)c1cn2c(n1)CN(c1nc3c(cc1[N+](=O)[O-])c(=O)c(C(=O)O)cn3C1CC1)CC2`, the MIC in assay [1] is 3.54 µM (≈ 1.56 µg/mL); in assay [2] it was 28.4 µM (≈ 12.5 µg/mL). In addition, the IC50 with Vero came out at 142 µM.

Take `CC(C)(C)n1cc(C(=O)O)c(=O)c2cc([N+](=O)[O-])c(N3CCn4cc(C(=O)O)nc4C3)nc21`: the MIC in assay [1] was determined as 0.42 µM (≈ 0.192 µg/mL); in assay [2], 6.86 µM (≈ 3.13 µg/mL). In the assay on Vero, this molecule registered an IC50 above 137 µM.

As for `COc1ccc(CC2C3=C(CCCC3)CCN2c2nc3c(cc2[N+](=O)[O-])c(=O)c(C(=O)O)cn3C(C)(C)C)cc1` (centres undefined), the MIC in assay [1] came to 5.73 µM (≈ 3.13 µg/mL); in assay [2] it was 11.4 µM (≈ 6.25 µg/mL). In the assay on Vero, this molecule gave an IC50 above 114 µM.

As for `O=C(O)c1cn(C2CC2)c2nc(N3CCC(N4CCCCC4)CC3)c([N+](=O)[O-])cc2c1=O`, the values for the MIC in assay [1] and in assay [2] were 7.09 µM (≈ 3.13 µg/mL) and 28.3 µM (≈ 12.5 µg/mL), respectively. Also, in the assay on Vero, the IC50 was above 142 µM.

For `O=C(O)c1cn(-c2ccc(F)cc2)c2nc(N3CCC(n4c(=O)[nH]c5cc(Cl)ccc54)CC3)c([N+](=O)[O-])cc2c1=O`, the MIC is 2.69 µM (≈ 1.56 µg/mL) in assay [1] and 10.8 µM (≈ 6.25 µg/mL) in assay [2]. This molecule also registered an IC50 with Vero of 53.9 µM.

In the case of `CC(C)(C)NC(=O)C1c2ccccc2CCN1c1nc2c(cc1[N+](=O)[O-])c(=O)c(C(=O)O)cn2-c1ccc(F)cc1` (centres undefined), the MIC was 2.79 µM (≈ 1.56 µg/mL) in assay [1] and 11.2 µM (≈ 6.25 µg/mL) in assay [2]. Besides, the IC50 in the assay on Vero turned out to be 112 µM.

Take `CC(C)(C)n1cc(C(=O)O)c(=O)c2cc([N+](=O)[O-])c(N3CCC(O)(c4ccc(Cl)cc4)CC3)nc21`: the MIC in assay [1] came out at 3.11 µM (≈ 1.56 µg/mL); in assay [2], 24.9 µM (≈ 12.5 µg/mL). The IC50 with Vero turned out to be 125 µM.

As for `O=C(O)c1cn(C2CC2)c2nc(N3CCC4(CC3)OCCO4)c([N+](=O)[O-])cc2c1=O`, the MIC in assay [1] was found to be 7.52 µM (≈ 3.13 µg/mL); in assay [2] it was 30 µM (≈ 12.5 µg/mL). In addition, the IC50 in the assay on Vero was found to be 150 µM.
